From ChEMBL document CHEMBL1255494, “In vivo comparison of the pharmacodynamic targets for echinocandin drugs against Candida species” (Antimicrob Agents Chemother, 2010)
≈ marks a conversion by molar mass, not a printed value. *1 amine or outer side, *2 acyl side, *3 side chain or, on linkers, in order; H or OH if unused. Where a SMILES comes first, the peptide text is derived from it. Bridges are numbered along the chain shown (N, C = ends). [ ]: non-standard residue; d: D form. The star is where a group is joined. hTyr(3S-OH,4S-OH,3'-OSO3H) = N[C@H](C(=O)O)[C@H](O)[C@@H](O)c1ccc(O)c(OS(=O)(=O)O)c1; pTerphenylCO(4''-OnC5H11) = CCCCCOc1ccc(-c2ccc(-c3ccc(C(=O)*)cc3)cc2)cc1; Orn(4R-OH,5R-OH) = O=C([C@H](C[C@@H](O)[C@@H](O)N[*:3])N[*:1])[*:2]; hTyr(3S-OH,4S-OH) = N[C@H](C(=O)O)[C@H](O)[C@@H](O)c1ccc(O)cc1; Pro(3S-OH,4S-Me) = C[C@H]1CN[C@H](C(=O)O)[C@H]1O; X1 = CCCCCOc1ccc(-c2cc(-c3ccc(C(=O)*)cc3)no2)cc1; Gln(3R-OH) = NC(=O)C[C@@H](O)[C@H](N)C(=O)O; Hyp = O=C(O)[C@@H]1C[C@@H](O)CN1

Columns and labels:
[1] = AUC (0 to 24 hrs) in Candida albicans infected neutropenic ICR Swiss mouse at 5 mg/kg, ip; type: ADME, organism-based; design: time < 24 hr, dose 5 mg/kg, route intraperitoneal; conditions: plasma
Summary of the method: (§1)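 Neutropenic female ICR Swiss mice (cyclophosphamide sc at 150 mg/kg on day −4, 100 mg/kg on day −1 and day +2) infected iv via tail vein with Candida; single ip doses of 5, 20 or 80 mg/kg. Serum drawn from 3 mice per time point at eight time points and assayed by microbiologic assay (C. albicans K1) or […]. Noncompartmental analysis; AUC by trapezoidal rule.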

[2] = Ratio of AUC (0 to 24 hrs) in Candida albicans infected neutropenic ICR Swiss mouse to MIC for Candida albicans at 1 log kill dose after 24 hrs; type: functional
Summary of the method: (§2)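 Neutropenic mice were infected iv and treated 2 h later. Four to six ip dose levels (0.078–160 mg/kg) were given every 24 h for 4 days, 3 mice per regimen. Kidney CFU were counted at 96 h. A sigmoid dose-effect model gave the static and 1-log-kill doses relative to burden at therapy start.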

[3] = Ratio of AUC (0 to 24 hrs) in Candida parapsilosis infected neutropenic ICR Swiss mouse to MIC for Candida parapsilosis at 1 log kill dose after 24 hrs; type: functional; summary of the method: as §2
Nakaseomyces glabratus [4] = assay: Antifungal activity against Candida glabrata 5592 after 24 hrs; type: functional; conditions: Nakaseomyces glabratus, 5592, 24 h
Summary of the method: (§3)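 Broth microdilution per CLSI M27-A3 in RPMI 1640; inoculum 0.5 × 10³ to 2.5 × 10³ cells/ml, 35°C. […] Three separate occasions in duplicate, mean reported; C. krusei ATCC 6258 and C. parapsilosis ATCC 22019 as daily QC.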

Candida parapsilosis [5] = assay: Antifungal activity against Candida parapsilosis 20435.057 after 24 hrs; type: functional; conditions: Lodderomyces parapsilosis, 20435.057, 24 h
Summary of the method: (§4)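 MICs by CLSI M27-A3 broth dilution in RPMI 1640, inoculum 0.5 × 10³ to 2.5 × 10³ cells/ml, 35°C. Read visually at 24 h as the lowest concentration giving ≥50% growth reduction versus control. Run on three occasions in duplicate and reported as the mean. C. krusei ATCC 6258 and C. parapsilosis ATCC 22019 served as QC strains.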

Nakaseomyces glabratus [6] = assay: Antifungal activity against Candida glabrata infected in neutropenic ICR Swiss mouse assessed log reduction in bacterial count […]; type: functional
Summary of the method: (§5)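 Female ICR Swiss mice, neutropenic via cyclophosphamide s.c. (150 mg/kg day −4, 100 mg/kg day −1 and day +2), infected by tail-vein injection of clinical isolates 2 h before therapy. Intraperitoneal dosing every 24 h for 4 days, 4–6 dose levels from 0.078 to 160 mg/kg, 3 mice per regimen. Kidney CFU counted at 96 h. Sigmoid dose-effect fit gives static dose and 1 log kill dose relative to burden at start of therapy.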

Candida albicans [7] = assay: Antifungal activity against Candida albicans infected in ICR Swiss mouse assessed as log reduction in bacterial count […]; type: functional; summary of the method: as §5
Nakaseomyces glabratus [8] = assay: Antifungal activity against Candida glabrata 37661 after 24 hrs; type: functional; conditions: Nakaseomyces glabratus, 37661, 24 h; summary of the method: as §4
Nakaseomyces glabratus [9] = assay: Antifungal activity against Candida glabrata infected in ICR Swiss mouse; type: functional; conditions: for ED50: Nakaseomyces glabratus; summary of the method: as §5
Candida parapsilosis [10] = assay: Antifungal activity against Candida parapsilosis 20423.078 after 24 hrs; type: functional; conditions: Lodderomyces parapsilosis, 20423.078, 24 h; summary of the method: as §4
Candida parapsilosis [11] = assay: Antifungal activity against Candida parapsilosis 20423.072 after 24 hrs; type: functional; conditions: Lodderomyces parapsilosis, 20423.072, 24 h; summary of the method: as §4
Candida albicans [12] = assay: Antifungal activity against Candida albicans 98-210 after 24 hrs; type: functional; conditions: 98-210, 24 h; summary of the method: as §3
Nakaseomyces glabratus [13] = assay: Antifungal activity against Candida glabrata 32930 after 24 hrs; type: functional; conditions: Nakaseomyces glabratus, 32930, 24 h; summary of the method: as §3
Nakaseomyces glabratus [14] = assay: Antifungal activity against Candida glabrata 5376 after 24 hrs; type: functional; conditions: Nakaseomyces glabratus, 5376, 24 h; summary of the method: as §3
Candida albicans [15] = assay: Fungistatic activity against Candida albicans infected in neutropenic ICR Swiss mouse after 24 hrs; type: functional; summary of the method: as §5
Candida parapsilosis [16] = assay: Antifungal activity against Candida parapsilosis 20557.012 after 24 hrs; type: functional; conditions: Lodderomyces parapsilosis, 20557.012, 24 h; summary of the method: as §4
[17] = Ratio of fAUC (0 to 24 hrs) in Candida glabrata infected neutropenic ICR Swiss mouse to MIC for Candida glabrata at static dose after 24 hrs; type: functional
Candida parapsilosis [18] = assay: Fungistatic activity against Candida parapsilosis infected in neutropenic ICR Swiss mouse after 24 hrs; type: functional; summary of the method: as §5
Candida albicans [19] = assay: Antifungal activity against Candida albicans 98-234 after 24 hrs; type: functional; conditions: 98-234, 24 h; summary of the method: as §4
Mus musculus [20] = assay: Cmax in Candida albicans infected neutropenic ICR Swiss mouse at 20 mg/kg, ip; type: ADME, organism-based; design: dose 20 mg/kg, route intraperitoneal; conditions: in vivo; summary of the method: as §1
Mus musculus [21] = assay: Cmax in Candida albicans infected neutropenic ICR Swiss mouse at 5 mg/kg, ip; type: ADME, organism-based; design: dose 5 mg/kg, route intraperitoneal; conditions: in vivo; summary of the method: as §1
Mus musculus [22] = assay: Cmax in Candida albicans infected neutropenic ICR Swiss mouse at 80 mg/kg, ip; type: ADME, organism-based; design: dose 80 mg/kg, route intraperitoneal; conditions: in vivo; summary of the method: as §1

SMILES: CCCCCOc1ccc(-c2cc(-c3ccc(C(=O)N[C@H]4C[C@@H](O)[C@@H](O)NC(=O)[C@@H]5[C@@H](O)[C@@H](C)CN5C(=O)[C@H]([C@H](O)CC(N)=O)NC(=O)[C@H]([C@H](O)[C@@H](O)c5ccc(O)c(OS(=O)(=O)O)c5)NC(=O)[C@@H]5C[C@@H](O)CN5C(=O)[C@H]([C@@H](C)O)NC4=O)cc3)no2)cc1 [MICAFUNGIN] (X1-[Orn(4R-OH,5R-OH)]T[Hyp][hTyr(3S-OH,4S-OH,3'-OSO3H)][Gln(3R-OH)][Pro(3S-OH,4S-Me)]; lactam 1-C)
- AUC(0-t) at 24 h [1]: 138 µg·h/mL
- Ratio [2]: 10088
- Ratio [3]: 3090
- MIC (Nakaseomyces glabratus [4]): 0.016 µg/mL (≈ 0.0126 µM)
- MIC (Candida parapsilosis [5]): 0.5 µg/mL (≈ 0.394 µM)
- Activity (Nakaseomyces glabratus [6]): 5.88 mg/kg
- Activity (Candida albicans [7]): 5.63 mg/kg
- MIC (Nakaseomyces glabratus [8]): 0.25 µg/mL (≈ 0.197 µM)
- Emax (Nakaseomyces glabratus [9]): 5.4 log10 CFU/kidneys
- ED50 (Nakaseomyces glabratus [9]): 3 mg/kg
- MIC (Candida parapsilosis [10]): 0.5 µg/mL (≈ 0.394 µM)
- MIC (Candida parapsilosis [11]): 0.25 µg/mL (≈ 0.197 µM)
- MIC (Candida albicans [12]): 0.016 µg/mL (≈ 0.0126 µM)
- MIC (Nakaseomyces glabratus [13]): 0.008 µg/mL (≈ 0.0063 µM)
- MIC (Nakaseomyces glabratus [14]): 0.008 µg/mL (≈ 0.0063 µM)
- Activity (Candida albicans [15]): 2.79 mg/kg
- MIC (Candida parapsilosis [16]): 0.25 µg/mL (≈ 0.197 µM)
- Ratio [17]: 3.9
- Activity (Candida parapsilosis [18]): 32.3 mg/kg

SMILES: CCCCCOc1ccc(-c2ccc(-c3ccc(C(=O)N[C@H]4C[C@@H](O)[C@@H](O)NC(=O)[C@@H]5[C@@H](O)[C@@H](C)CN5C(=O)[C@H]([C@@H](C)O)NC(=O)[C@H]([C@H](O)[C@@H](O)c5ccc(O)cc5)NC(=O)[C@@H]5C[C@@H](O)CN5C(=O)[C@H]([C@@H](C)O)NC4=O)cc3)cc2)cc1 [ANIDULAFUNGIN] ({pTerphenylCO(4''-OnC5H11)}-[Orn(4R-OH,5R-OH)]T[Hyp][hTyr(3S-OH,4S-OH)]T[Pro(3S-OH,4S-Me)]; lactam 1-C)
- AUC(0-t) at 24 h [1]: 96 µg·h/mL
- Ratio [2]: 9125
- MIC (Candida albicans [19]): 0.015 µg/mL (≈ 0.0132 µM)
- Ratio [3]: 2244
- MIC (Nakaseomyces glabratus [4]): 0.06 µg/mL (≈ 0.0526 µM)
- MIC (Candida parapsilosis [5]): 1 µg/mL (≈ 0.877 µM)
- Activity (Nakaseomyces glabratus [6]): 39 mg/kg
- Activity (Candida albicans [7]): 4.25 mg/kg
- MIC (Nakaseomyces glabratus [8]): 2 µg/mL (≈ 1.75 µM)
- Emax (Nakaseomyces glabratus [9]): 6 log10 CFU/kidneys
- ED50 (Nakaseomyces glabratus [9]): 15.5 mg/kg
- Cmax (Mus musculus [20]): 24 µg/mL
- Cmax (Mus musculus [21]): 4.3 µg/mL
- MIC (Candida parapsilosis [10]): 1 µg/mL (≈ 0.877 µM)
- MIC (Candida parapsilosis [11]): 1 µg/mL (≈ 0.877 µM)
- MIC (Candida albicans [12]): 0.015 µg/mL (≈ 0.0132 µM)
- MIC (Nakaseomyces glabratus [13]): 0.06 µg/mL (≈ 0.0526 µM)
- MIC (Nakaseomyces glabratus [14]): 0.03 µg/mL (≈ 0.0263 µM)
- Activity (Candida albicans [15]): 2.32 mg/kg
- MIC (Candida parapsilosis [16]): 0.5 µg/mL (≈ 0.438 µM)
- Cmax (Mus musculus [22]): 60 µg/mL
- Ratio [17]: 13.7
- Activity (Candida parapsilosis [18]): 51 mg/kg
